In the library only some 5.5% were active in any assay of this set; here they are far more common.
KCC2 mod – KCC2 cotransporter modulators, thallium flux, primary screen, cell-based, HEK293 KCC2, FluoZin-2 fluorescence, MLSMR | B-score of Tl+ flux slope (higher = more flux/activation; lower = inhibition) at 10 µM | 2.2% of 190,000 active | KCC2 cells, thallium flux FluoZin-2 fluorescence | Solute carrier family 12 member 5 (Homo sapiens), Q9H2X9;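 active means thallium flux slope and its plate-corrected score both differing from the plate sample mean at a set confidence after two filtering rounds, in either direction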;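 further: slope of fluorescence scaled to starting intensity during 10 to 20 s after thallium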
WT yeast gro inh – growth inhibition of WT strain, primary screen, mitochondrial fusion inhibitor project, WT and mutant strains, chemical genetic. mitochondrial fusion phenotypic screen. AID 1362, 2008. inhibition, % at 10 µM. 2.1% of 190,000 active; in the data active means inhibition above about 58%; tested in S. cerevisiae
Yeast lifespan up – compounds extending yeast replicative lifespan, primary screen, S. cerevisiae, OD615. S. cerevisiae growth with nicotinamide; deaD strain in restrictive glucose medium. inhibition of the nicotinamide effect, % at 10 µM. 0.68% of 130,000 active;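 active means inhibition above a set limit, placed 3 SD over the median of all compounds, cut at about 26% in these data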;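 further: 0% = nicotinamide-treated wells and 100% = cells grown without nicotinamide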
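System: DeaD-strain S. cerevisiae / Buffer or medium: CSMM-D, restrictive glucose (dextrose) synthetic minimal medium / Probe or stimulus: nicotinamide, 1.5 mM, co-present with compound / Compound: one concentration, 10 µM, DMSO 0.25% / Incubation: 48 h compound exposure at 30 °C, humidified / Technique: optical density (absorbance) at 615 nm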
BB579 growth dn – growth inhibitors of yeast BB579 in restrictive medium, primary screen, yeast lifespan-shortening project, S. cerevisiae; OD615, 48 h; inhibition, % at 10 µM; 0.51% of 140,000 active; AID 804, 2007;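 active means inhibition above a set limit, 3 SD over the mean compound inhibition, cut at about 44% in these data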
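System: DeaD yeast strain BB579; buffer or medium: CSMM-D dextrose restrictive medium; technique: OD at 615 nm; schedule: 4 h cell preincubation, 48 h compound exposure, 30 °C humidified; doses: single 10 µM dose; controls: amphotericin B 10 µg/mL, positive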
RAM inhibit – inhibitors of the yeast RAM network, primary screen, dse1pr::URA3 reporter, 5-FOA selection | S. cerevisiae dse1pr::URA3 reporter, 5-FOA growth OD615, 2 d; analog-sensitive cbk1-as2 kinase mutant strain | AID 868, 2007 | 1.8% of 190,000 active | inhibition, % at 50 µM;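 active means inhibition above a set limit, 3 SD over mean compound inhibition, cut at about 8.4% in these data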;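 further: 0% = DMSO-only wells with no growth and 100% = 10 µM 1-NA-PP1 full growth; inhibition rescues growth on 5-FOA so higher OD means more RAM inhibition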
Starred values were filed as active, the others as inactive.

Results for CCCn1c2ccccc2c2cc(C(=O)O)ccc21 ?
WT yeast gro inh: 17.7; Yeast lifespan up: -10.0; BB579 growth dn: 11.5; RAM inhibit: 3.0

Results for Cc1ccccc1C(=O)NNC1=NCCC1 ?
WT yeast gro inh: -15.1; Yeast lifespan up: 28.8*; BB579 growth dn: -22.2; RAM inhibit: 3.8

How did COc1ccc(Nc2nc(Nc3ccc(OC)cc3)nc(SC3=NCCS3)n2)cc1 do in these assays?
KCC2 mod: -0.398; WT yeast gro inh: 47.9; Yeast lifespan up: -10.1; BB579 growth dn: -17.6; RAM inhibit: 2.3

Results for Fc1ccc(CNC(=S)Nc2ccc(Cl)cc2Cl)cc1 ?
KCC2 mod: 1.93; WT yeast gro inh: 8.6; Yeast lifespan up: -5.2; BB579 growth dn: -1.6; RAM inhibit: 3.3

Results for CC(=O)/C(=N\Nc1ccc(C)cc1)N1CCOCC1 ?
KCC2 mod: 0.165; WT yeast gro inh: 43.9; Yeast lifespan up: -13.3; BB579 growth dn: 92.3*; RAM inhibit: -1.6

How did CC1=C(C)CC(C(=O)c2ccc(C)cc2)C(C(=O)O)C1 (configuration not stated) do in these assays?
KCC2 mod: -0.529; WT yeast gro inh: -14.8; Yeast lifespan up: 30.4*; BB579 growth dn: -9.8; RAM inhibit: -0.8

How did CCN1C(=O)/C(=C/c2ccc(C)s2)SC1=Nc1ccc(OC)cc1 do in these assays?
KCC2 mod: -1.44; WT yeast gro inh: 17.2; Yeast lifespan up: -10.7; BB579 growth dn: -26.2; RAM inhibit: 9.1*

What do the screens show for `CCOP(=O)(OCC)c1nc(-c2cccc3ccccc23)oc1NCc1ccccc1`?
WT yeast gro inh: -14.8; Yeast lifespan up: -5.3; BB579 growth dn: -27.4; RAM inhibit: 5.7

How did Cn1c(-c2ccccc2)n[nH]c1=S do in these assays?
KCC2 mod: 0.148

What do the screens show for `Clc1ccc(-n2ncc3c(NCc4ccco4)ncnc32)cc1`?
KCC2 mod: -0.206; WT yeast gro inh: 4.7; Yeast lifespan up: -5.9; BB579 growth dn: -10.1; RAM inhibit: 6.9

Results for CCCCN(CCCC)C(=S)NC(=O)C(C)(C)C ?
KCC2 mod: 38.3*; WT yeast gro inh: 9.3; Yeast lifespan up: 4.4; BB579 growth dn: 0.8; RAM inhibit: 0.7

Results for Cc1ccccc1C(=O)c1cccn1CC(=O)NCCN1CCN(c2cccc(C)c2C)CC1 ?
KCC2 mod: 0.983; WT yeast gro inh: 80.4*; Yeast lifespan up: 9.8; BB579 growth dn: -70.5; RAM inhibit: -0.6

Results for CC(C)N(C)CCOC(=O)/C=C/c1ccccc1 ?
KCC2 mod: -0.772; WT yeast gro inh: 10.4; Yeast lifespan up: 1.0; BB579 growth dn: 7.8; RAM inhibit: 1.4

What do the screens show for `CC(NCc1ccc(S(N)(=O)=O)cc1)C(=O)N1c2ccccc2CC1C` (configuration not stated)?
KCC2 mod: 0.722

What do the screens show for `Cc1ccc(S(=O)(=O)n2cnc3cc([N+](=O)[O-])ccc32)cc1C`?
KCC2 mod: -0.306; WT yeast gro inh: 1.9; Yeast lifespan up: -18.8; BB579 growth dn: -26.1; RAM inhibit: 1.2

How did COc1cc(/C=N/OCC(=O)Nc2ccc(OC(F)F)cc2)ccc1OCc1ccccc1 do in these assays?
KCC2 mod: -0.132; WT yeast gro inh: 31.1; Yeast lifespan up: 0.8; BB579 growth dn: -39.9; RAM inhibit: 8.4*

What do the screens show for `C/C(=N\NC(=O)c1ccccc1O)c1ccc(Br)s1`?
KCC2 mod: 10.9*; WT yeast gro inh: 65.9*; Yeast lifespan up: 0.3; BB579 growth dn: -29.0; RAM inhibit: 3.8

How did Cc1ccc(C(=O)c2ccccc2C(=O)OCC(=O)Nc2cccc([N+](=O)[O-])c2)cc1 do in these assays?
KCC2 mod: 0.928; WT yeast gro inh: 5.1; Yeast lifespan up: -4.2; BB579 growth dn: -27.8; RAM inhibit: 6.3

What do the screens show for `Cc1ccc(C)c(N2CCN(CCCNC(=O)Cn3cccc3C(=O)c3ccccc3C)CC2)c1`?
KCC2 mod: 1.15; WT yeast gro inh: 79.7*; RAM inhibit: 1.2

Compound activity (PubChem BioAssay)
